# Assay results from ChEMBL document CHEMBL4043191, “Discovery of novel inhibitors of multidrug-resistant Acinetobacter baumannii” (2017).
# Assays:
# [1] = system: Acinetobacter baumannii; assay: Antimicrobial activity against Acinetobacter baumannii ATCC AB19606 incubated for 16 to 20 hrs by broth microdilution method; assay type: functional
# In short: (§1)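 CLSI broth microdilution in CAMHB, twofold dilutions at final 0.250–128 µg/mL, each in triplicate. Overnight colonies from 5% horse blood agar were suspended in PBS to OD600 0.1 and diluted to a starting inoculum of 5 x 10^5 CFU/mL. Incubated 37 °C for 16–20 h. MIC is the lowest concentration with no visible growth. Quality control used E. coli ATCC 25922 with ampicillin. Final DMSO <1%.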
# [2] = system: Acinetobacter baumannii; assay: Antimicrobial activity against Acinetobacter baumannii ATCC AB17978 incubated for 16 to 20 hrs by broth microdilution method; assay type: functional; in short: as §1
# [3] = system: Acinetobacter baumannii; assay: Antimicrobial activity against Acinetobacter baumannii isolate AB5075 incubated for 16 to 20 hrs by broth microdilution method; assay type: functional; in short: as §1
# [4] = system: Acinetobacter baumannii; assay: Antimicrobial activity against Acinetobacter baumannii isolate AB5711 incubated for 16 to 20 hrs by broth microdilution method; assay type: functional; in short: as §1
# [5] = system: Acinetobacter baumannii; assay: Antimicrobial activity against Acinetobacter baumannii isolate AB3560 incubated for 16 to 20 hrs by broth microdilution method; assay type: functional; in short: as §1
# [6] = system: Acinetobacter baumannii; assay: Antimicrobial activity against Acinetobacter baumannii isolate AB3638 incubated for 16 to 20 hrs by broth microdilution method; assay type: functional; in short: as §1
# [7] = system: Acinetobacter baumannii; assay: Antimicrobial activity against Acinetobacter baumannii isolate AB0087 incubated for 16 to 20 hrs by broth microdilution method; assay type: functional; in short: as §1
# [8] = system: Acinetobacter baumannii; assay: Antimicrobial activity against Acinetobacter baumannii isolate AB4052 incubated for 16 to 20 hrs by broth microdilution method; assay type: functional; in short: as §1
# [9] = system: Acinetobacter baumannii; assay: Antimicrobial activity against Acinetobacter baumannii isolate AB5674 incubated for 16 to 20 hrs by broth microdilution method; assay type: functional; in short: as §1
# [10] = system: Acinetobacter baumannii; assay: Antimicrobial activity against Acinetobacter baumannii isolate AB0967 incubated for 16 to 20 hrs by broth microdilution method; assay type: functional; in short: as §1
# [11] = system: Acinetobacter baumannii; assay: Antimicrobial activity against Acinetobacter baumannii isolate AB4795 incubated for 16 to 20 hrs by broth microdilution method; assay type: functional; in short: as §1
# [12] = system: Acinetobacter baumannii; assay: Antimicrobial activity against Acinetobacter baumannii isolate AB4957 incubated for 16 to 20 hrs by broth microdilution method; assay type: functional; in short: as §1
# [13] = system: Acinetobacter baumannii; assay: Antimicrobial activity against Acinetobacter baumannii isolate AB585 incubated for 16 to 20 hrs by broth microdilution method; assay type: functional; in short: as §1
# [14] = system: Acinetobacter baumannii; assay: Antimicrobial activity against Acinetobacter baumannii isolate AB499 incubated for 16 to 20 hrs by broth microdilution method; assay type: functional; in short: as §1
# [15] = system: Acinetobacter baumannii; assay: Antimicrobial activity against Acinetobacter baumannii isolate AB5075 assessed as reduction in bacterial colony count at 32 ug/ml incubated for 30 mins by time kill kinetics assay relative to initial bacterial inoculum
# [16] = system: Acinetobacter baumannii; assay: Bactericidal activity against Acinetobacter baumannii isolate AB5075 assessed as reduction in bacterial colony count at 32 ug/ml incubated for 30 mins by time kill kinetics assay relative to initial bacterial inoculum relative to control; set-up: scale not given: the % may be the effect or the level left
# [17] = system: Acinetobacter baumannii; assay: Antimicrobial activity against Acinetobacter baumannii isolate AB5075 assessed as reduction in bacterial colony count at 16 ug/ml incubated for 24 hrs by time kill kinetics assay relative to initial bacterial inoculum; assay type: functional
# In short: (§2)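 Time-kill assay on AB5075. 1 mL CAMHB containing compound at 1, 2, 4 or 8× MIC was seeded with 5–7 x 10^5 CFU/mL and shaken at 37 °C for 24 h. Aliquots taken at 0, 6, 12 and 24 h were serially diluted, plated on LB agar and incubated 24 h at 37 °C before counting. Result given as log10 CFU/mL decrease versus initial inoculum. No-drug control; duplicate runs.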
# [18] = system: Acinetobacter baumannii; assay: Antimicrobial activity against Acinetobacter baumannii isolate AB5075 assessed as reduction in bacterial colony count at 32 ug/ml incubated for 24 hrs by time kill kinetics assay relative to initial bacterial inoculum; assay type: functional; in short: as §2
# [19] = system: Acinetobacter baumannii; assay: Antimicrobial activity against Acinetobacter baumannii isolate AB5075 assessed as reduction in bacterial colony count at 64 ug/ml incubated for 24 hrs by time kill kinetics assay relative to initial bacterial inoculum; assay type: functional; in short: as §2
# [20] = system: Acinetobacter baumannii; assay: Antimicrobial activity against Acinetobacter baumannii isolate AB5075 assessed as reduction in bacterial colony count at 128 ug/ml incubated for 24 hrs by time kill kinetics assay relative to initial bacterial inoculum; assay type: functional; in short: as §2
SMILES,MIC [1] [µg/mL],MIC [2] [µg/mL],MIC [3] [µg/mL],MIC [4] [µg/mL],MIC [5] [µg/mL],MIC [6] [µg/mL],MIC [7] [µg/mL],MIC [8] [µg/mL],MIC [9] [µg/mL],MIC [10] [µg/mL],MIC [11] [µg/mL],MIC [12] [µg/mL],MIC [13] [µg/mL],MIC [14] [µg/mL],Activity [15],Activity [16] [%],Activity [17] [log10CFU/ml],Activity [18] [log10CFU/ml],Activity [19] [log10CFU/ml],Activity [20] [log10CFU/ml]
Oc1ccc(Cl)cc1Cc1cc(Cl)ccc1O [DICHLOROPHEN],16,16,32,16,16,16,8,16,16,16,16,16,8,8,>=3 log10CFU/ml,99.9,–,–,–,–
CCO[C@@H]1CCC[C@H](CC(=O)NNc2ccccc2)[C@H]1O,16,16,16,32,32,16,4,32,16,16,8,32,8,1,–,–,0.46,0.75,1.24,1.74
CCOCCC(=O)NNc1ccccc1,16,16,16,16,32,16,2,32,16,16,8,32,8,1,–,–,0.73,1.02,1.42,2.1
